Results: the RNAGym collection of RNA variant scans (doi:10.1126/science.aae0568)
Fewer inactive variants are shown than the library holds.

B1: tRNA (parent)
chain: GUUCCGUUGGCGUAAUGGUAACGCGUCUCCCUCCUAAGGAGAAGACUGCGGGUUCGAGUCCCGUACGGAACG

Variants of: B1
Assay: yeast fitness relative to wild type (ratio to wild type); higher = fitter; tRNA-Arg(CCU), competitive growth, 37 C, YPD
How it was run: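 Gene amplicons from the start population and from each of six end populations were read by 100-nucleotide paired-end sequencing. Those end populations came from pooled Saccharomyces cerevisiae strains carrying tRNA-Arg(CCU) gene variants at the native locus, competed in YPD at 37°C for 24 hours. Fitness relative to wild type was worked out from changes in genotype frequencies. Genotypes needed ≥ 100 starting reads, and estimates < 0.5 were set to 0.5.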

| Variant | yeast fitness |
| --- | --- |
| U19A C22G C30G A42G C46G | 0.741 |
| U19A C22G C34U A42G A43G G51A A70U | ≤ 0.5 |
| U19A C22G G23C C30G C34A | 0.519 |
| U19A C22G G23C C30G C34A C55U | ≤ 0.5 |
| U19A C22U A37C G38C | 0.516 |
| U19A C22U A40U G51C C66U A70G | ≤ 0.5 |
| U19A C22U U32C C60G | ≤ 0.5 |
| U19A C24A | 0.598 |
| U19A C24A C31G C62U G68C | 0.535 |
| U19A C24A C31G G68C | ≤ 0.5 |
| U19A C24G | 0.633 |
| U19A C24G C27U C30A U64A A70C | ≤ 0.5 |
| U19A C24G C33G C34G | 0.528 |
| U19A C24G C61U | ≤ 0.5 |
| U19A C24G G25A C46G G52A A65C | ≤ 0.5 |
| U19A C24G G38A G58C C60U C62U C66U | ≤ 0.5 |
| U19A C24U | 1.03 |
| U19A C24U A69U | 0.746 |
| U19A C24U C29A U54A | ≤ 0.5 |
| U19A C24U G38A U54C | ≤ 0.5 |
| U19A C24U G38A U54C C55U C66A | ≤ 0.5 |

| Variant | yeast fitness |
| --- | --- |
| U19A C24U G38A U54C C62U C66A | ≤ 0.5 |
| U19A C27A A45C | 0.557 |
| U19A C27A C31A A57C | 0.799 |
| U19A C27A C31A G52A G58C A70G | ≤ 0.5 |
| U19A C27G A65U | ≤ 0.5 |
| U19A C27U | 1.02 |
| U19A C27U A43U C55U | ≤ 0.5 |
| U19A C27U A45U C62A | ≤ 0.5 |
| U19A C27U A57G | 0.725 |
| U19A C27U C55U | 0.572 |
| U19A C27U G44A | 0.781 |
| U19A C29G C46A G68C | ≤ 0.5 |
| U19A C29G G48A C61A | 0.683 |
| U19A C29G U54C G58A | ≤ 0.5 |
| U19A C30A A45U G50C | 0.62 |
| U19A C30G | 0.671 |
| U19A C30G A36G A57U A65U | ≤ 0.5 |
| U19A C30G A36G C61G | ≤ 0.5 |
| U19A C30G A43C U47C U54C | ≤ 0.5 |
| U19A C30G G39C U53C C55A | ≤ 0.5 |
| U19A C30U G38C U53G | ≤ 0.5 |

| Variant | yeast fitness |
| --- | --- |
| U19A C31G A65U | 0.582 |
| U19A C31G A70U | 0.919 |
| U19A C31G G38C A40C G56A | 0.569 |
| U19A C31U | 0.954 |
| U19A C34G A43C C49U | ≤ 0.5 |
| U19A C46U A57C A70C | ≤ 0.5 |
| U19A C49G U59C C60G C62G | ≤ 0.5 |
| U19A C55U | 0.694 |
| U19A C60G A69U | ≤ 0.5 |
| U19A C60G A70C | 0.502 |
| U19A C62U | 0.931 |
| U19A C66A | 0.607 |
| U19A C66G | 0.686 |
| U19A C66U | 0.996 |
| U19A G23C C30A A36G C60U | ≤ 0.5 |
| U19A G25A A37U A42G C55U | ≤ 0.5 |
| U19A G25C C33A A37G C55U | ≤ 0.5 |
| U19A G25C C33A A37G G44A | ≤ 0.5 |
| U19A G25C C33A A37G G68A | ≤ 0.5 |
| U19A G38C C60A | ≤ 0.5 |
| U19A G39C A69U | 0.574 |

| Variant | yeast fitness |
| --- | --- |
| U19A G41A A42G G58U G63C | ≤ 0.5 |
| U19A G41C A70U | ≤ 0.5 |
| U19A G44A A69C | 0.685 |
| U19A G48A | 1.05 |
| U19A G48A A69U | 0.966 |
| U19A G50A | 0.795 |
| U19A G52C | 0.656 |
| U19A G58A A69U | 1.2 |
| U19A G67C | 0.74 |
| U19A G67U | 0.974 |
| U19A U26A | 0.907 |
| U19A U26A C29A C46G U54A | 0.603 |
| U19A U26C | 0.834 |
| U19A U26C C30A A43C | ≤ 0.5 |
| U19A U26C C30A G67U | ≤ 0.5 |
| U19A U26C C49G C66G | ≤ 0.5 |
| U19A U28A C60G | ≤ 0.5 |
| U19A U28A U53G | ≤ 0.5 |
| U19A U32A A36G | ≤ 0.5 |
| U19A U35A A36U C55G G56C | ≤ 0.5 |
